NR2E3 ag-1 = NR2E3 agonists in two-hybrid cells, primary screen, cell-based, luminescence, CHO-S, Gal4-NCOR/VP16-NR2E3. inhibition of corepressor binding, % at 3.98 µM. 360,000 compounds, 0.35% hits. Photoreceptor-specific nuclear receptor (Homo sapiens), Q9Y5X4. luciferase. AID 602229, 2012;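 active = inhibition above the mean of all tested compounds plus 3 SD, cut at about 70% in these data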;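 note: 0% = DMSO with NR2E3 transfected cells and 100% = cells lacking NR2E3 construct; higher means lower luciferase signal from less NR2E3 corepressor binding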
Target sequence (Q9Y5X4 whole entry, looked up, the tested form may be a part): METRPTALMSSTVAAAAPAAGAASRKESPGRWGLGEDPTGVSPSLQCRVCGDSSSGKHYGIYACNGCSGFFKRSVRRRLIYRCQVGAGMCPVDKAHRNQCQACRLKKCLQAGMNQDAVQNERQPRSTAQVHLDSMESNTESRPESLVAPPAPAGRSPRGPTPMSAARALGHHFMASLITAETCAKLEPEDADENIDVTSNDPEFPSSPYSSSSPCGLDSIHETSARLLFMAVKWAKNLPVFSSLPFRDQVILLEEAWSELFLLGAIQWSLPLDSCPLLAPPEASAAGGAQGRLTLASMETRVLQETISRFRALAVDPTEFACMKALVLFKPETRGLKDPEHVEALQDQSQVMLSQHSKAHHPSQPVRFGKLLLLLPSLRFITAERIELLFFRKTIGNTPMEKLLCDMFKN
NR2E3 ag-2 = inhibitors of NR2E3-RetCOR corepressor binding, primary screen, NR2E3 agonist project, biochemical, TR-FRET, GST-NR2E3, biotin-RetCOR. AID 2300, 2010. inhibition of corepressor binding, % at 4.78 µM. Photoreceptor-specific nuclear receptor (Homo sapiens), Q9Y5X4. 320,000 compounds, 0.12% hits. 1536-well;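 active = percent inhibition above the cutoff of mean plus 3 SD of all tested compounds, set per screening campaign, cut at about 20% in these data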;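 note: 0% = DMSO wells and 100% = biotin wells as full block of FRET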
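System: GST-tagged NR2E3 plus biotinylated RetCOR corepressor; Buffer or medium: pH 7.5 Tris-based buffer; Probe or stimulus: RetCOR corepressor, biotinylated, 7 nM; Doses: compound at 4.8 µM, single dose; Schedule: 5 h incubation at 4 °C; Technique: time-resolved FRET; Evaluation: percent inhibition of TR-FRET ratio; Replication: one well per compound, singlicate testing.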
MT1-MMP act inh = blockers of MT1-MMP proenzyme processing, primary screen, HT1080 RFP-PRO-GFP cells, GFP/RFP fluorescence | GFP/RFP ratio change, % at 20 µM | GFP/RFP ratio fluorescence, overnight; percent of plate control window, DMSO zero | Matrix metalloproteinase-14 (Homo sapiens), P50281 | AID 651647, 2012 | 360,000 compounds, 0.061% hits;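 active = GFP/RFP ratio change of at least 30% with cell ATP level not reduced by more than half and red fluorescence within 50% of control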
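Read-out: GFP/RFP fluorescence ratio; Test system: RFP-PRO-GFP reporter HT1080 cells; Compound dosing: single-point 20 µM compound, 1% DMSO; Times: overnight compound exposure at 37 °C.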
PG9 Ab binder = binders of HIV-1 gp120 antibody PG9, primary screen, biochemical, TR-FRET. HIV-1 gp120 / PG9 antibody interaction. TR-FRET gp120-PG9 antibody binding. inhibition, % at 6.7 µM. 360,000 compounds, 0.43% hits; in the data active = inhibition above about 8.5%
NR1D1 modulator = modulators of Rev-erb alpha DNA binding, primary screen, biochemical, FITC-DNA, fluorescence polarization, uHTS; Nuclear receptor subfamily 1 group D member 1 (Homo sapiens), P20393; Rev-erbα–FITC-DNA binding, 90 min; AID 1259318, 2017; activity, % at 10 µM; 370,000 compounds, 0.79% hits;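 active = activity above about 14%, limit read from the data; passing the limit was not always enough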;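 note: 0% = DMSO wells with 35 nM protein and 100% = DMSO wells with 750 nM protein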
SKN-1 block = suppressors of acrylamide-induced Pgst-4::GFP reporter in worms, primary screen, SKN-1 inhibitor project, whole organism, uHTS, GFP/RFP fluorescence ratio, strain VP596; C. elegans VP596 Pgst-4::GFP/RFP ratio, 24 h; inhibition, % at 21.8 µM; 360,000 compounds, 0.49% hits; AID 624304, 2012;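 active = interference check ratio from 0.5 to 1.5 plus GFP to RFP signal ratio inhibition reaching or exceeding a fixed threshold, cut at about 30% in these data, passing the limit was not always enough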
NR2E3 ag conf = NR2E3 agonist confirmation in cells, cell-based, luminescence, CHO-S two-hybrid | shares compounds with NR2E3 ag-1 | inhibition, % at 3.98 µM | 2,300 compounds, 51% hits | CHO-S mammalian two-hybrid NR2E3-NCOR, luciferase luminescence;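 active = average inhibition above a cutoff equal to the mean inhibition of all tested compounds plus one SD, cut at about 70% in these data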;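 note: 0% = DMSO in NR2E3 cells and 100% = DMSO in cells lacking NR2E3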
VP16 counter = GAL4-VP16 reporter modulators, confirmation, counter-screen for NR2E3 agonist project, cell-based, luminescence, CHO-S, high throughput; inhibition, % at 3.98 µM; AID 624379, 2012; CHO-S GAL4-VP16 luciferase reporter; shares compounds with NR2E3 ag-1; 2,300 compounds, 29% hits;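 active = mean inhibition above a cutoff equal to the average over all tested compounds plus one standard deviation, cut at about 70% in these data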;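 note: luciferase from a UAS reporter driven by GAL4-VP16 transactivation; 0% = DMSO with VP16-transfected cells and 100% = DMSO with cells lacking VP16; higher means less reporter light so more repression of VP16 activity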
An asterisk follows results filed as active; · = no result given. The list is not random: actives were taken first. Their share in the collection is about 1.9%.

SMILES	NR2E3 ag-1	NR2E3 ag-2	MT1-MMP act inh	PG9 Ab binder	NR1D1 modulator	SKN-1 block	NR2E3 ag conf	VP16 counter
c1ccc(-c2cc3ccccc3cn2)cc1	-112	·	0	1	-3	18	·	·
CC(=O)c1ccc(Nc2ccc([N+](=O)[O-])c3nonc23)cc1	-40	0	-23	-13	11	15	·	·
O=C(CN1C(=O)CCC1=O)NNc1ccc2ccccc2c1	31	-3	-2	-3	-3	12	·	·
Cc1ccc(OCc2nnc(SCc3nc4ccccc4[nH]3)n2Cc2ccco2)cc1	49	-5	-11	-1	3	6	66	65
CN(C)c1nc(=NCc2cccs2)ss1	97*	·	3	1	9	6	23	-10
O=C(NCc1ccccc1)[C@@H]1CCCN1C(=O)[C@H]1CCCN1C(=O)c1ccc(OC(F)(F)F)cc1	·	·	·	0	1	·	·	·
Cc1c(/C(O)=C2/C(=O)C(=O)N(Cc3cccnc3)C2c2ccccn2)cnn1-c1ccccc1 (stereo not given)	83*	2	1	3	1	1	30	48
S=C1NCCc2ccc(Cl)cc2C1c1ccccc1 (stereo not given)	61	3	9	-1	0	0	43	21
O=C(CCCc1nc(-c2ccccc2Cl)no1)NC1CCCC1	62	-1	1	1	-9	8	60	56
Cc1ccc(-n2nc3c(=O)n(C(C)C(=O)NCCCc4ccccc4)nc(C)c3c2C)cc1 (stereo not given)	51	-3	3	0	3	-5	19	38
O=C1NC[C@H](c2ccccc2)OC(=O)[C@@H](Cc2ccc(F)cc2)CC/C=C/C[C@H]1CC(=O)N(CCO)Cc1ccccc1	49	·	-13	-2	-3	2	37	31
COCC(=O)N[C@H]1C[C@@H]2O[C@@H](CO)CC[C@@H]2O[C@@H]1CCc1ccc(-c2ccccc2)cc1	·	·	·	·	-4	·	·	·
CCOc1cc(CNCCc2ccc(S(N)(=O)=O)cc2)ccc1OCc1ccc(Cl)cc1	52	-5	-10	0	-4	-10	44	30
O=c1cc(C(F)(F)F)nc(SC/C=C/c2ccccc2)[nH]1	52	1	3	·	·	25	77*	29
CC1CC(C)CN(C(=O)COC(=O)CN2C(=O)c3ccccc3C2=O)C1 (stereo not given)	-11	·	0	2	-4	7	·	·
C=CS(=O)(=O)N(C(=C)C(=O)OC)S(C)(=O)=O	·	·	·	2	4	·	·	·
Cc1nc(SCC(=O)N(C)Cc2ccco2)c2c(C)c(C)sc2n1	2	-2	-1	0	-1	-6	·	·
COC(=O)c1ccc2nc(-c3ccc(OC)c(OC)c3)c(Cc3ccccc3C(F)(F)F)n2c1	·	·	·	-2	-2	·	·	·
CSc1cccc(NS(=O)(=O)c2ccc3c(c2)CCN3C(C)=O)c1	72*	0	-6	0	0	1	85*	77*
Cc1ccc(S(=O)(=O)Nc2cccnc2)cc1C	-6	6	-1	-2	-4	20	·	·
CNC(=S)/N=C/NOCc1ccc(Cl)cc1Cl	58	-2	-19	-4	1	10	82*	44
Clc1ccc(OCCN2CCN(c3ncnc4sccc34)CC2)cc1	89*	-2	6	1	6	-34	98*	93*
NC(=O)c1ncn([C@@H]2O[C@H](C(=O)N3CCN(Cc4ccccn4)CC3)[C@@H](O)[C@H]2O)n1	·	·	·	0	-11	·	·	·
CC(=O)c1c(C)oc2ccc(NS(=O)(=O)c3ccc(C)cc3)cc12	80*	-3	10	0	-1	-6	-6	26
c1ccc2oc(SCc3nc4ccccc4s3)nc2c1	-106	3	0	0	1	45*	·	·
SMILES	NR2E3 ag-1	NR2E3 ag-2	MT1-MMP act inh	PG9 Ab binder	NR1D1 modulator	SKN-1 block	NR2E3 ag conf	VP16 counter
Cc1ccnc(NC(=O)Cc2ccc(-c3ccccc3)cc2)c1	93*	2	1	-1	2	4	98*	-24
O=C1C(=Cc2cccs2)CCc2ccccc21	·	·	·	0	2	·	·	·
C=C1C(=O)[C@@]23[C@H](O)C[C@@H]4C(C)(C)CC[C@H](O)[C@@]4(C)[C@@H]2CC[C@@H]1[C@H]3O	66	6	27	-1	-4	6	-13	-92
CC(C)CCNC(=O)NC(=O)COC(=O)/C=C/c1cccc([N+](=O)[O-])c1	-3	-1	4	2	-3	14	·	·
COc1cccc(C(C(=O)NCc2ccccc2)N2CCN(c3cccc(C)c3C)CC2)c1OC (stereo not given)	·	·	-1	-1	-2	-2	·	·
C=CCn1c(C)cc(C(=O)CN2C(=O)c3ccccc3S2(=O)=O)c1C	56	2	17	·	·	3	76*	34
CN(C)C(=O)CSc1nc2ccccc2c(=O)[nH]1	-8	-1	-5	-2	-5	1	·	·
FC(F)(F)c1cccc(Cc2noc(CN3CCC(c4ccncc4)CC3)n2)c1	49	1	-15	0	-3	3	78*	70
